One block for each compound: values may come before it. Active and inactive are the calls of the source. How the calls were made is not given here.
Key:
[1] = test system: Trypanosoma cruzi; assay: Antiparasitic activity against Trypanosoma cruzi T2 epimastigotes assessed as growth inhibition at 25 uM after 5 days; format: functional
In short: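 Late-log epimastigotes were grown axenically at 28 °C in BHI-tryptose with 5% fetal calf serum and seeded at 2×10^6/mL in medium containing compound (DMSO stock; final DMSO ≤1%, 1% DMSO control). Growth was read as A590 at day 0 and day 5. Inhibition = {1 − [(Ap − A0p)/(Ac − A0c)]} × 100. Means of two experiments.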

[2] = Selectivity for Trypanosoma cruzi triosephosphate isomerase over human triosephosphate isomerase
[3] = biological target: Triosephosphate isomerase, glycosomal (Trypanosoma cruzi) (UniProt P52270); assay: Inhibition of Trypanosoma cruzi triosephosphate isomerase at 400 uM after 2 hrs
In short: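 Recombinant E. coli-expressed enzyme, dialyzed into 100 mM triethanolamine/10 mM EDTA pH 7.4, was incubated with compound (DMSO stock) in 100 mM triethanolamine, 10 mM EDTA, pH 7.4, 10% DMSO at 36 °C for 2 h. An aliquot was then assayed for activity (glyceraldehyde 3-phosphate to dihydroxyacetone phosphate, α-glycerol phosphate dehydrogenase-coupled) with 5 ng enzyme. Irreversible inhibition was scored as loss of activity; means of two experiments.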

Sequence of Triosephosphate isomerase, glycosomal (Trypanosoma cruzi) (P52270 whole entry): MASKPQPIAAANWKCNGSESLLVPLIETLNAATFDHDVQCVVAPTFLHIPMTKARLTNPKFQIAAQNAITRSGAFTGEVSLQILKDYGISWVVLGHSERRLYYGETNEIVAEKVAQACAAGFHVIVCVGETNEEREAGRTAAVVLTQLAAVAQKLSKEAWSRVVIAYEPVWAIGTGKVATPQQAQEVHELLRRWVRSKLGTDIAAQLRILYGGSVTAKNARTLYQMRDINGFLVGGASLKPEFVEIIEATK

SMILES: COC(=O)N/N=C/c1ccc([N+](=O)[O-])o1
Activity [1]: Active
Ratio [2]: > 4
inhibition [3]: 0%

SMILES: Cc1c(CNc2cccc3ccccc23)no[n+]1[O-]
Activity [1]: Active
Ratio [2]: > 4
inhibition [3]: 41%

SMILES: CCOC(=O)c1[nH]c(=O)n(CCc2ccccc2)c1C
Activity [1]: Active
Ratio [2]: > 4
inhibition [3]: 0%

SMILES: NC(=O)N/N=C/C=C/c1ccc([N+](=O)[O-])o1
Activity [1]: Active
Ratio [2]: > 4
inhibition [3]: 13%

SMILES: CCCCCCNC(=O)N/N=C/C=C/c1ccc([N+](=O)[O-])o1
Activity [1]: Active
Ratio [2]: > 4
inhibition [3]: 72%

SMILES: CCNC(=S)N/N=C/c1ccc([N+](=O)[O-])o1
Activity [1]: Active
Ratio [2]: > 4
inhibition [3]: 3%

SMILES: CCCCNC(=O)N/N=C/c1c(C)no[n+]1[O-]
Activity [1]: Active
Ratio [2]: > 4
inhibition [3]: 2%

SMILES: Nc1ccc2c(c1)[n+]([O-])c1cc(Br)ccc1[n+]2[O-]
Activity [1]: Active
Ratio [2]: > 4
inhibition [3]: 59%

SMILES: COCCNC(=O)N/N=C/c1ccc([N+](=O)[O-])o1
Activity [1]: Active
Ratio [2]: > 4
inhibition [3]: 5%

SMILES: CCCCNC(=O)N/N=C/c1c(-c2ccccc2)no[n+]1[O-]
Activity [1]: Active
Ratio [2]: > 4
inhibition [3]: 27%

SMILES: C=CCNC(=S)N/N=C/C=C/c1ccco1
Activity [1]: Active
Ratio [2]: > 4
inhibition [3]: 15%

SMILES: C=C(C)CNC(=O)Oc1ccccc1
Activity [1]: Active
Ratio [2]: > 4
inhibition [3]: 48%

SMILES: O=C(N/N=C/c1ccc([N+](=O)[O-])s1)N1CCOCC1
Activity [1]: Active
Ratio [2]: > 4
inhibition [3]: 5%

SMILES: CC(=O)Oc1c(C)c(C)c2c(c1C)CCC(C)(C(=O)NCCO[N+](=O)[O-])O2 (stereo unspecified)
inhibition [3]: 7%

Further lines, with some results ahead:

Ratio [2]: > 4
inhibition [3]: 18%
SMILES: CCCCNC(=O)N/N=C/c1ccc([N+](=O)[O-])s1
Activity [1]: Active

Ratio [2]: > 4
inhibition [3]: 69%
SMILES: [O-][n+]1onc2ccc(/C=C\[S+]([O-])c3ccccc3)cc21 (stereo unspecified)
Activity [1]: Active

Ratio [2]: > 4
inhibition [3]: 0%
SMILES: O=C(/C=C/c1ccc([N+](=O)[O-])o1)N1CCN(C/C=C/c2ccccc2)CC1
Activity [1]: Active

Ratio [2]: > 4
inhibition [3]: 32%
SMILES: COc1ccc(C=O)cc1-c1cc(C=O)ccc1O
Activity [1]: Active

Ratio [2]: > 4
inhibition [3]: 0%
SMILES: CCCCNS(=O)(=O)NCCCC
Activity [1]: Active

Ratio [2]: > 4
inhibition [3]: 36%
SMILES: CC1(C)[N+]([O-])=c2ccc(C3OCCO3)cc2=[N+]1[O-]
Activity [1]: Active

Ratio [2]: > 4
inhibition [3]: 21%
SMILES: O=C(Oc1ccccc1)N1CCN(C/C=C/c2ccccc2)CC1
Activity [1]: Active

Ratio [2]: > 4
inhibition [3]: 27%
SMILES: O=C(N/N=C/c1ccc([N+](=O)[O-])o1)Oc1ccccc1
Activity [1]: Active

Ratio [2]: > 4
inhibition [3]: 4%
SMILES: Cc1n(O)c2ccc(Br)cc2[n+]1[O-]
Activity [1]: Active

Ratio [2]: > 4
inhibition [3]: 6%
SMILES: Cc1ccc2c(c1)[n+]([O-])c(C)n2O
Activity [1]: Active

Ratio [2]: > 4
inhibition [3]: 3%
SMILES: COC(=O)N/N=C/c1ccc2no[n+]([O-])c2c1
Activity [1]: Active

Ratio [2]: > 4
inhibition [3]: 17%
SMILES: O=[N+]([O-])c1ccc(/C=N/NC(=S)Nc2ccccc2)o1
Activity [1]: Active

Ratio [2]: > 4
inhibition [3]: 11%
SMILES: Cc1c(C)[n+]([O-])c2cc(C=O)ccc2[n+]1[O-]
Activity [1]: Active

Ratio [2]: > 4
inhibition [3]: 16%
SMILES: COC(=O)N/N=C/c1ccc2nonc2c1
Activity [1]: Active

Ratio [2]: > 4
inhibition [3]: 0%
SMILES: O=S(=O)(NC1CCCCC1)NC1CCCCC1
Activity [1]: Active

inhibition [3]: 23%
SMILES: [O-][n+]1onc(-c2ccccc2)c1CO
